Test results taken from ChEMBL document CHEMBL4406800, “Discovery of Potent Protease-Activated Receptor 4 Antagonists with in Vivo Antithrombotic Efficacy” (J Med Chem, 2019).
pIC50: −log10 of the molar value.

Key:
[1] = biological target: T1, Proteinase-activated receptor 4 (Homo sapiens, UniProt Q96RI0); assay: Antagonist activity at full-length human PAR4 expressed in HEK293 cells assessed as inhibition of AYPGKF-induced intracellular calcium mobilization preincubated for 30 mins followed by AYPGKF addition and measured by calcium indicator-based FLIPR assay; assay type: functional, cell-based
T1 sequence (Q96RI0 whole entry): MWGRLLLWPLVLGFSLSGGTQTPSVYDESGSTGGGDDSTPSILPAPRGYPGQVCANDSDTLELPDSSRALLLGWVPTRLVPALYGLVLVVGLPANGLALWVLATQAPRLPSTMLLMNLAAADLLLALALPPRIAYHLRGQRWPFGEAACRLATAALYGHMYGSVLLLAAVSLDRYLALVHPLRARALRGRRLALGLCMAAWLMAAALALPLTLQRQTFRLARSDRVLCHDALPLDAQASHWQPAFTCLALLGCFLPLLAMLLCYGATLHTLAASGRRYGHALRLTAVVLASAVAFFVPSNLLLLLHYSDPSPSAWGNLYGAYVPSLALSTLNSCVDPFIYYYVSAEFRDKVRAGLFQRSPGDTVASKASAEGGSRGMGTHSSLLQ

[2] = Stability in human liver microsomes assessed as parent compound remaining measured after 10 mins; assay type: ADME, Microsome; conditions: for remaining at 10 min: liver microsomes, read-out: Stability; for Stability: microsomes, 10 min
[3] = Stability in rat liver microsomes assessed as parent compound remaining measured after 10 mins; assay type: ADME, Microsome; conditions: read-out: Stability
[4] = Half life in human liver microsomes; assay type: ADME, Microsome; conditions: for t1/2: microsomes
[5] = Oral bioavailability in rat at 2 mg/kg; assay type: ADME, organism-based; conditions: in vivo
Method in brief: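 Rat dosing: iv 0.5 mpk as a 10 min infusion in 25/75 propylene glycol/PEG400 at 2 ml/kg. po 2 mpk in 5/5/90 EtOH/TPGS/PEG300 at 5 mL/kg.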

[6] = Half life in rat liver microsomes; assay type: ADME, Microsome
[7] = Clearance in rat at 2 mg/kg, po or 0.5 mg/kg, iv administered as infusion for 10 mins; assay type: ADME, organism-based; conditions: in vivo
[8] = Half life in rat at 2 mg/kg, po or 0.5 mg/kg, iv administered as infusion for 10 mins; assay type: ADME, organism-based; conditions: in vivo

Compound: COc1cc(OCc2ccc(C(F)(F)F)cc2)c2cc(-c3cn4nc(OC)sc4n3)oc2c1
- pIC50 [1]: 8.37
- remaining at 10 min [2]: 79%
- remaining at 10 min [3]: 90%

Compound: COc1cc(OCc2cccc(Cl)c2)c2cc(-c3cn4nc(OC)sc4n3)oc2c1
- pIC50 [1]: 8.48
- remaining at 10 min [2]: 82%
- remaining at 10 min [3]: 79%

Compound: COc1cc(OCc2cccc(Oc3ccccc3)c2)c2cc(-c3cn4nc(OC)sc4n3)oc2c1
- pIC50 [1]: 8.92
- remaining at 10 min [2]: 86%
- remaining at 10 min [3]: 42%

Compound: COc1nn2cc(-c3cc4ccccc4o3)nc2s1
- pIC50 [1]: 8.40
- Stability [2]: 80%
- remaining at 10 min [3]: 31%
- t1/2 [4]: 6.9 min

Compound: CS(=O)(=O)c1nn2cc(-c3cc4ccccc4o3)nc2s1
- pIC50 [1]: 6.09

Compound: COc1cc(OCc2ccccc2OCc2ccccc2)c2cc(-c3cn4nc(OC)sc4n3)oc2c1
- pIC50 [1]: 8.49
- remaining at 10 min [2]: 94%
- remaining at 10 min [3]: 22%

Compound: CCSc1nn2cc(-c3cc4ccccc4o3)nc2s1
- pIC50 [1]: 5.54
- remaining at 10 min [2]: 45%
- remaining at 10 min [3]: 35%

Compound: COc1cc(OCc2cccc(Sc3ccccc3)c2)c2cc(-c3cn4nc(OC)sc4n3)oc2c1
- pIC50 [1]: 9.05
- remaining at 10 min [2]: 80%
- remaining at 10 min [3]: 45%

Compound: COc1cc(OCc2ccc(Cl)cc2)c2cc(-c3cn4nc(OC)sc4n3)oc2c1
- pIC50 [1]: 7.96

Compound: COc1cc(OCc2cccc(COc3ccccc3)c2)c2cc(-c3cn4nc(OC)sc4n3)oc2c1
- pIC50 [1]: 8.49
- remaining at 10 min [2]: 86%
- remaining at 10 min [3]: 64%

Compound: CCOc1nn2cc(-c3cc4ccccc4o3)nc2s1
- pIC50 [1]: 7.17
- remaining at 10 min [2]: 57%
- remaining at 10 min [3]: 37%

Compound: COc1cc(OCCc2ccccc2)c2cc(-c3cn4nc(OC)sc4n3)oc2c1
- pIC50 [1]: 8.96
- remaining at 10 min [2]: 89%
- remaining at 10 min [3]: 43%

Compound: COc1ccc2oc(-c3cn4nc(OC)sc4n3)cc2c1
- remaining at 10 min [2]: 30%
- remaining at 10 min [3]: 38%

Compound: COc1ccc2cc(-c3cn4nc(OC)sc4n3)oc2c1
- remaining at 10 min [2]: 57%
- remaining at 10 min [3]: 55%

Compound: COc1cc(OCc2cccc(C(F)(F)F)c2)c2cc(-c3cn4nc(OC)sc4n3)oc2c1
- pIC50 [1]: 8.51
- remaining at 10 min [2]: 93%
- remaining at 10 min [3]: 79%

Compound: COc1cc(OCc2cccc(CO)c2)c2cc(-c3cn4nc(OC)sc4n3)oc2c1
- pIC50 [1]: 7.57

Compound: COc1cc(OCCOc2ccccc2)c2cc(-c3cn4nc(OC)sc4n3)oc2c1
- pIC50 [1]: 9.09
- remaining at 10 min [2]: 65%
- remaining at 10 min [3]: 36%

Compound: COc1cc(OCc2ccc(OCc3ccccc3)cc2)c2cc(-c3cn4nc(OC)sc4n3)oc2c1
- pIC50 [1]: 8.89
- remaining at 10 min [2]: 88%
- remaining at 10 min [3]: 84%

Compound: COc1cccc(COc2cc(OC)cc3oc(-c4cn5nc(OC)sc5n4)cc23)c1
- pIC50 [1]: 8.03
- remaining at 10 min [2]: 69%
- remaining at 10 min [3]: 34%

Compound: c1ccc(Sc2nn3cc(-c4cc5ccccc5o4)nc3s2)cc1
- pIC50 [1]: 5.72

Compound: CCc1nn2cc(-c3cc4ccccc4o3)nc2s1
- pIC50 [1]: 7.42
- remaining at 10 min [2]: 30%
- remaining at 10 min [3]: 3%

Compound: CNc1nn2cc(-c3cc4ccccc4o3)nc2s1
- pIC50 [1]: 6.96
- remaining at 10 min [2]: 65%
- remaining at 10 min [3]: 2%

Compound: COc1cc(OCc2cccc(C#N)c2)c2cc(-c3cn4nc(OC)sc4n3)oc2c1
- pIC50 [1]: 9.01
- remaining at 10 min [2]: 100%

Compound: COc1nn2cc(-c3cc4cccc(OC)c4o3)nc2s1
- pIC50 [1]: 8.55
- remaining at 10 min [2]: 25%
- remaining at 10 min [3]: 11%

Compound: COc1cc(OCc2ccccc2)c2cc(-c3cn4nc(OC)sc4n3)oc2c1
- bioavailability [5]: 27%

Compound: CSc1nn2cc(-c3cc4ccccc4o3)nc2s1
- pIC50 [1]: 7.96
- remaining at 10 min [2]: 25%
- remaining at 10 min [3]: 4%
- half-life ([4]; liver microsomes): 5.4 min

Compound: c1ccc2oc(-c3cn4nc(C5CC5)sc4n3)cc2c1
- pIC50 [1]: 6.28
- remaining at 10 min [2]: 62%
- remaining at 10 min [3]: 53%

Compound: COc1cc(OC)c2cc(-c3cn4nc(OC)sc4n3)oc2c1
- Stability [2]: 86%
- remaining at 10 min [3]: 70%
- t1/2 [4]: 17 min
- half-life [6]: 22 min
- clearance [7]: 33 mL/min/kg
- half-life [8]: 192 min
- bioavailability [5]: 1%

Compound: COc1cc(OCc2ccccc2C)c2cc(-c3cn4nc(OC)sc4n3)oc2c1
- pIC50 [1]: 8.80
- remaining at 10 min [2]: 90%
- remaining at 10 min [3]: 46%

Compound: COc1nn2cc(-c3cc4c(OC)cccc4o3)nc2s1
- pIC50 [1]: 8.12
- remaining at 10 min [2]: 40%
- remaining at 10 min [3]: 42%

Compound: COc1nn2cc(-c3cc4c(OC)ccc(OC)c4o3)nc2s1
- remaining at 10 min [2]: 55%
- remaining at 10 min [3]: 28%

Compound: COc1cc(OCc2ccccc2C(F)(F)F)c2cc(-c3cn4nc(OC)sc4n3)oc2c1
- pIC50 [1]: 8.47

Compound: COc1nn2cc(-c3cc4ccc(OC)c(OC)c4o3)nc2s1
- remaining at 10 min [2]: 20%
- remaining at 10 min [3]: 3%

Compound: Cc1nn2cc(-c3cc4ccccc4o3)nc2s1
- pIC50 [1]: 7.43
- remaining at 10 min [2]: 20%
- remaining at 10 min [3]: 4%

Compound: COc1cc(OCc2cccc(O)c2)c2cc(-c3cn4nc(OC)sc4n3)oc2c1
- pIC50 [1]: 8.51
- remaining at 10 min [2]: 97%
- remaining at 10 min [3]: 49%

Compound: COc1ccc(COc2cc(OC)cc3oc(-c4cn5nc(OC)sc5n4)cc23)cc1
- pIC50 [1]: 8.80
- remaining at 10 min [2]: 73%
- remaining at 10 min [3]: 64%

Compound: COc1cc(OCc2ccccc2Cl)c2cc(-c3cn4nc(OC)sc4n3)oc2c1
- pIC50 [1]: 8.64
- remaining at 10 min [2]: 95%
- remaining at 10 min [3]: 78%

Compound: COc1cc(OCc2cccc(CCc3ccccc3)c2)c2cc(-c3cn4nc(OC)sc4n3)oc2c1
- pIC50 [1]: 8.62
- remaining at 10 min [2]: 99%
- remaining at 10 min [3]: 68%

Compound: COc1cc(OCc2ccccc2OC)c2cc(-c3cn4nc(OC)sc4n3)oc2c1
- pIC50 [1]: 7.72
- remaining at 10 min [2]: 82%
- remaining at 10 min [3]: 28%

Compound: COc1nn2cc(-c3cc4c(OCc5ccccc5)cccc4o3)nc2s1
- pIC50 [1]: 7.62
- remaining at 10 min [2]: 85%
- remaining at 10 min [3]: 75%

Compound: COc1nn2cc(-c3cc4ccc(OCc5ccccc5)cc4o3)nc2s1
- remaining at 10 min [2]: 94%
- remaining at 10 min [3]: 68%

Compound: COc1cc(OCCOCc2ccccc2)c2cc(-c3cn4nc(OC)sc4n3)oc2c1
- pIC50 [1]: 8.74
- remaining at 10 min [2]: 75%
- remaining at 10 min [3]: 25%

Compound: CC(C)Oc1nn2cc(-c3cc4ccccc4o3)nc2s1
- pIC50 [1]: 6.12
